Assay outcomes: PubChem BioAssay, several laboratories
CHT PAM = human CHT allosteric activation; Q9GZV3; CHT-expressing cells, membrane potential dye, choline EC20; hits give high values; LV-AA mutant CHT in HEK293 cells; B-score at 10 µM; 0.49% of 310,000 active; AID 488977;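 active = initial fluorescence not abnormally high and integrated response B-score, plate-corrected, over 3 SD above library mean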
NR2E3 ag-1 = activates human photoreceptor nuclear receptor NR2E3 | Q9Y5X4 | GST-NR2E3/biotin-RetCOR TR-FRET, 1536-well | inhibition of corepressor binding, % at 4.78 µM | 0.12% of 320,000 active;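 active = percent inhibition above the cutoff of mean plus 3 SD of all tested compounds, set per screening campaign, cut at about 20% in these data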
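system = GST-tagged NR2E3 plus biotinylated RetCOR corepressor | input = 1.35 nM GST-NR2E3 | also added = 7 nM biotin-RetCOR | schedule = 5 h incubation at 4 °C | measured by = TR-FRET with europium anti-GST and streptavidin-D2, 340 nm excitation | read-out = percent loss of FRET ratio relative to control wells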
COUP-TFII inh = NR2F2 (human) inhibition, primary screen | HEK293T NGFI-A luciferase reporter, luminescence | inhibition, % at 8.6 µM | 0.7% of 370,000 active;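 active = inhibition above a per-plate cutoff, mean inhibition of test wells between control levels plus 3 SD, cut at about 38% in these data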;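 note: cells cotransfected with COUP-TFII expression vector driving the NGFI-A reporter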
CHT block = human CHT choline transport inhibition; Q9GZV3; CHT-expressing cells, membrane potential dye, choline response; hits give low values; B-score at 10 µM; 0.86% of 310,000 active; AID 488975;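 active = B-score over 3 SD under the library average, and starting fluorescence ratio not unusually high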;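 note: choline stimulus applied at its EC90 after an EC20 pre-addition; B-score computed on integrated fluorescence ratio after choline addition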
GalR3 antagonist = human GalR3 antagonism; O60755; HEK293 GalR3-CNG cAMP membrane potential fluorescence; galR3 body fused to GalR1 C-terminus; inhibition, % at 3 µM; 0.44% of 360,000 active; AID 651719;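 active = inhibition above the screen-wide average plus 3 SD, cut at about 13% in these data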;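 note: forskolin and galanin both at EC90 stimulate the cells; cAMP rise reported by CNG channel membrane potential dye signal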
Target sequence (O60755 1-299 limits assumed): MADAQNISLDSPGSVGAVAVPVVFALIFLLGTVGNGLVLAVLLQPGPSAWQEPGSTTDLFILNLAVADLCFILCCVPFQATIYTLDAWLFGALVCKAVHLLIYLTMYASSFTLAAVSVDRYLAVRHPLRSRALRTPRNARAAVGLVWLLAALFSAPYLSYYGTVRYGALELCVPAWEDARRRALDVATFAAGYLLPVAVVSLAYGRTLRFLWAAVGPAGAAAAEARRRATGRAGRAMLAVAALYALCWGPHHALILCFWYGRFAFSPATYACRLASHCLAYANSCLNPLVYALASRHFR
NR2E3 ag-2 = activates human NR2E3 receptor | Q9Y5X4 | inhibition of corepressor binding, % at 3.98 µM | AID 602229 | 0.35% of 360,000 active | CHO-S Gal4-NCOR/VP16-NR2E3 two-hybrid, luciferase;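 active = inhibition above the mean of all tested compounds plus 3 SD, cut at about 70% in these data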;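 note: higher means lower luciferase signal from less NR2E3 corepressor binding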
GalR3 conf = GalR3 (human) antagonism, confirmation | 59% of 1,600 active | AID 652245 | shares compounds with GalR3 antagonist | HEK293 GalR3 CNG cAMP biosensor, membrane potential fluorescence; galR3 fused to GalR1 carboxy tail; challenged with forskolin and galanin at EC90 | inhibition, % at 3 µM;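 active = inhibition above the primary screen's cutoff, the mean inhibition of all screened compounds plus 3 SD, cut at about 13% in these data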
HEK-CNG parental = counter-screen for GalR3 antagonists: nonspecific agonists in parental HEK-CNG cells; shares compounds with GalR3 antagonist; HEK293-CNG parental cells, cAMP membrane potential fluorescence; normalised: DMSO wells 0%, forskolin wells 100%; activation, % at 3 µM; 10% of 1,600 active; AID 652268; in the data active = activation above about 1.3%
Gal4-VP16 ctr = VP16 inhibition counter-screen for COUP-TFII; HEK293 Gal4-VP16 luciferase reporter, luminescence; 25% of 2,500 active; inhibition, % at 8.5 µM; shares compounds with COUP-TFII inh; AID 687007; in the data active = inhibition above about 13%
COUP-TFII conf = COUP-TFII (NR2F2) inhibition, confirmation assay | shares compounds with COUP-TFII inh | HEK293 NGFI-A luciferase reporter, luminescence | inhibition, % at 8.5 µM | 45% of 2,500 active | AID 687008;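 active = mean inhibition over three repeats above a set limit taken from the earlier primary screen, cut at about 38% in these data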
Numbers stand for hits; . = inactive; / = no result given. An excerpt weighted towards active compounds, which were near 2.3% of everything screened.

SMILES	CHT PAM	NR2E3 ag-1	COUP-TFII inh	CHT block	GalR3 antagonist	NR2E3 ag-2	GalR3 conf	HEK-CNG parental	Gal4-VP16 ctr	COUP-TFII conf
Cc1ccc2[nH]c(O)c(N=NC(N)=S)c2c1	.	.	.	.	.	.	/	/	/	/
CCCCN(C)C(=O)Cn1ncc2c3ccccc3n(CCC)c2c1=O	.	/	.	.	.	.	/	/	/	/
O=C(Nc1ccc(S(=O)(=O)Nc2ccccc2)cc1)c1ccc(CN2CCOCC2)cc1	.	.	69	.	98	.	110	.	.	.
COc1ccc(-c2nc(N3CCN(C)CC3)sc2-c2ccc(OC)cc2)cc1	.	.	.	.	.	.	/	/	/	/
Cc1cccc(Cl)c1NC(=O)N1CCCN(c2nc3ccc(Cl)cc3s2)CC1	.	.	49	.	82	.	103	.	.	41
CCOc1ccc(-c2cc(C(=O)Nc3ccc(C)c(NS(C)(=O)=O)c3)[nH]n2)c(C)c1	/	/	62	/	14	.	99	.	.	.
COC(=O)[C@H](C(C)C)N(CCc1cn(CC2CCCCC2)nn1)S(=O)(=O)c1ccc(F)cc1Br	/	/	.	/	/	/	/	/	/	/
COCCn1c(C)cc(C(=O)COc2nc3ccccc3nc2C)c1C	.	.	67	.	98	.	85	.	.	47
CCOCCCNS(=O)(=O)c1ccccc1	.	.	.	.	.	.	/	/	/	/
O=C(O)CCCCCN1C(=O)CSC1=S	.	.	45.5	.	.	.	/	/	.	.
COc1ccc(C(=O)Nc2cc(C)nc3ccccc23)cc1OC	.	.	.	.	.	.	/	/	/	/
CCOc1ccccc1OC(=O)c1ccco1	.	.	.	.	.	.	/	/	/	/
Cc1cc(C)nc(/N=C(\N)Nc2ccc(OCc3ccccc3)cc2)n1	.	.	47	.	35	.	.	7.8	.	.
O=C(O)CCCN1C(=O)/C(=C\c2ccco2)SC1=S	/	/	44	/	.	.	/	/	50	.
O=C(CN1CCC(c2nc3ccccc3s2)CC1)NCc1cccs1	.	.	53	.	78	.	76	1.8	.	.
NS(=O)(=O)c1ccc(NC(=O)COc2ccc(C(=O)c3ccc(F)cc3)cc2)cc1	.	.	38	.	.	.	/	/	.	.
O=C(Nc1ccc(S(=O)(=O)N2CCCCC2)cc1)c1ccc(CN2CCc3ccccc3C2)cc1	.	.	70	.	106	.	105	.	18	80
CC(C)(C)OC(=O)/C=C/[C@@H](CCCCl)Sc1ccc(C(C)(C)C)cc1	/	/	.	/	/	/	/	/	/	/
NC1=NC[C@H](Cc2ccc(O)cc2)N1CCc1cccc(F)c1	.	.	.	.	/	.	.	.	/	/
Cc1cc(C)nc(/N=C(\N)Nc2ccc(CC(=O)OC(C)C)cc2)n1	.	.	51	.	86	.	58	1.4	.	.
N#CCOc1nc(N2CCCCC2)nc(N2CCCCC2)n1	.	.	.	.	.	.	/	/	/	/
COc1ccc(CCNC(=O)c2cc3ccccn3n2)cc1	/	/	.	/	/	/	/	/	/	/
COC(=O)c1ccc(NC(=O)c2ccc(CN3CCOCC3)cc2)cc1	.	.	48	.	92	.	.	.	.	.
Cc1cccc(C)c1NC(=O)N1CCN(c2nc3ccccc3s2)CC1	.	.	48	.	39	.	.	.	.	.
